KCNK9 inh: human KCNK9 channel inhibition | HEK293 KCNK9, FluxOR thallium flux fluorescence; hits give low values | actives 1.2% (n = 310,000) | B-score at 10 µM | Q9NPC2;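 active = ratio B-score over 3 SD below the library mean, with starting fluorescence within 5 SD of its mean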;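 also: negative B-score means less thallium flux so channel inhibition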
Kir21 inh: inhibitors of mouse Kir2.1 inward-rectifier potassium channel; P35561; HEK293-Kir2.1, FluxOR thallium flux fluorescence; hits give low values; B-score at 10 µM; actives 0.85% (n = 310,000); AID 1672;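 active = fluorescence ratio B-score at or below minus 3 SD of library scores, with starting-brightness B-score within 2 SD, cut at about -4.2 in these data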;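 also: channel flux triggered by added potassium and thallium sulfate stimulus; B-score of peak minus minimum fluorescence over baseline after thallium stimulus; more negative B-score means stronger Kir2.1 block with less thallium influx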
KCNQ1 inh: inhibitors of human KCNQ1 potassium channel; actives 1.3% (n = 310,000); B-score at 10 µM; P51787; CHO-K1 KCNQ1, FluxOR thallium flux fluorescence; hits give high values;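 active = compounds whose thallium flux B-score, printed positive for inhibition, exceeds three library SD while starting fluorescence stays within three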;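 also: channel opened by potassium depolarization with thallium stimulus after 20 min compound exposure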
KCNQ1 act: human KCNQ1 channel potentiation or activation. CHO-K1 KCNQ1, thallium flux FluxOR fluorescence; hits give high values. B-score at 10 µM. actives 0.35% (n = 310,000);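 active = fluorescence ratio B-score, a plate-corrected score, at least three library SD, with initial intensity B-score within 5 SD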
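Doses: Single concentration per compound, DMSO matched to controls | Test system: KCNQ1-transfected CHO-K1 cells | Timing: 90 min dye loading and 20 min compound exposure, both at room temperature | Measured by: Kinetic FluxOR thallium fluorescence, 10-s 1-Hz baseline, 110-s post-stimulus read | Medium: Assay buffer with matched DMSO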
hERG rescue: hERG (human) protection from proarrhythmic block | Q12809 | CHO-hERG, FluxOR thallium flux, dofetilide IC70 present | activation (rescue from dofetilide block), less the hit threshold, % at 10 µM | actives 0.51% (n = 310,000);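 active = activation above the mean of controls blocked by dofetilide plus 5 SD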;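 also: thallium influx through hERG after potassium depolarization seen as dye fluorescence rise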
Target sequence (Q12809 whole entry, looked up): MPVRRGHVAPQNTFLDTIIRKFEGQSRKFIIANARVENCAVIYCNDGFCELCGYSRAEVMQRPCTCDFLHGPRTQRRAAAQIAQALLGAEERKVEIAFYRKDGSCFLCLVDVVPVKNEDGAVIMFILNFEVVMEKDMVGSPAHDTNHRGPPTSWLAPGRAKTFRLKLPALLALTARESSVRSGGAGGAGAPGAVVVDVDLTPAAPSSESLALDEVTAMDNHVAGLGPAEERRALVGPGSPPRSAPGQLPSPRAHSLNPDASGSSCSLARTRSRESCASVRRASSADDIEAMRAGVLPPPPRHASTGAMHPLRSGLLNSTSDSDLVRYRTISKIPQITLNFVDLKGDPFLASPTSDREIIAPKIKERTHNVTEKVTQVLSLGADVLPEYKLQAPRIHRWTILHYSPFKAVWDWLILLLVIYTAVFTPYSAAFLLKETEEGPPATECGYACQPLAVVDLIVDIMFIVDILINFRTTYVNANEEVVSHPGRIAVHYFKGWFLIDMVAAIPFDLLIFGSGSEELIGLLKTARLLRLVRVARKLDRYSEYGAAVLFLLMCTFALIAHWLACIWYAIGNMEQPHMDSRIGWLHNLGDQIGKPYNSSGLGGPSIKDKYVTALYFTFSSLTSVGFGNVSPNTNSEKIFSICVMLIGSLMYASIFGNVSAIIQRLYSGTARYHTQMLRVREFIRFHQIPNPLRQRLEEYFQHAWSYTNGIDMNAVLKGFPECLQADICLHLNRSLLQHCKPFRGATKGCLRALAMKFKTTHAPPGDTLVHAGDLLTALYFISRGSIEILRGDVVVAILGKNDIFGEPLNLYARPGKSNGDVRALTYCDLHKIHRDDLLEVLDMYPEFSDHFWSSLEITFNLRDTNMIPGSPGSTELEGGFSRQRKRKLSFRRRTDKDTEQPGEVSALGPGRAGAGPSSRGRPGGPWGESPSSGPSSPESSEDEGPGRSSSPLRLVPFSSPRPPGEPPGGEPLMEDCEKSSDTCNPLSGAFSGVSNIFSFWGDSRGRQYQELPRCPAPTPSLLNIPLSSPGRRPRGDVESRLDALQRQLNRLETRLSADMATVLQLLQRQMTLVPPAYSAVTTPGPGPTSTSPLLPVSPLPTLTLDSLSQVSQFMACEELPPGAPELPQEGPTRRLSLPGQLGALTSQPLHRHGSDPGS
KCNK3 inh: human KCNK3 channel inhibition, primary screen | actives 0.84% (n = 340,000) | B-score at 10 µM | AID 602410 | CHO-KCNK3 thallium flux, FluxOR fluorescence; hits give low values | O14649;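 active = B-score under library mean minus 4 SD, starting fluorescence ratio at most library mean plus 5 SD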;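 also: more negative B-score means stronger inhibition of thallium flux through KCNK3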
KCNK3 inh conf: human KCNK3 channel inhibition, confirmation assay. shares compounds with KCNK3 inh. CHO-KCNK3 thallium flux, FluxOR fluorescence; 0% buffer, 100% carvedilol maximal block. ratio percent of control, % at 10 µM. actives 99% (n = 2,400). AID 651638;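 active = ratio percent of control, averaged over triplicates, above buffer control mean plus 5 SD, cut at about 64% in these data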;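 also: ratio is the fluorescence rise from min to max over baseline after thallium stimulus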
KCNK3 noninduced: KCNK3 inhibitor counter-screen hit in non-induced cells; shares compounds with KCNK3 inh; non-induced KCNK3 parental cells, FluxOR thallium flux; hits give low values; thallium flux ratio (lower = more inhibition) at 10 µM; actives 40% (n = 2,400); AID 651747;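 active = thallium flux ratio, averaged over three wells, more than 5 SD below the buffer control mean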;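 also: host cells are CHO cells without KCNK3 induction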
Large screens that a line does not name were inactive (follow-up assays come after a bar, where shown). Shown are actives, neighbours in structure and some others; about 3.8% of the full set was active somewhere.

O=c1c(NCCc2ccc(Cl)cc2)c(-c2ccccc2)c1=O	none
Cc1cc2oc(=O)cc(CN(C)Cc3ccccc3F)c2cc1Cl	Kir21 inh -4.28, KCNK3 inh -12 | KCNK3 inh conf 117.7 | KCNK3 noninduced 0.143
O=C1OC(c2ccccc2)(c2ccccc2)c2ccccc21	KCNK3 inh -12 (no result: KCNK9 inh, Kir21 inh, KCNQ1 inh, KCNQ1 act, hERG rescue) | KCNK3 inh conf 107 | KCNK3 noninduced inactive
CSCCC(NC(=O)c1cccc(S(=O)(=O)N2CCN(C(C)=O)CC2)c1)c1nc2ccccc2[nH]1 (centres undefined)	none (no result: KCNK9 inh, Kir21 inh, KCNQ1 inh, KCNQ1 act, hERG rescue)
O=C(COn1nnc2ccc(S(=O)(=O)N3CCOCC3)cc21)Nc1c(F)c(F)c(F)c(F)c1F	KCNK9 inh -7.4, KCNK3 inh -8.8 | KCNK3 inh conf 87 | KCNK3 noninduced inactive
CC(Sc1nnc(C2CC2)n1C1CC1)C(=O)NC1(C#N)CCCCC1 (centres undefined)	none (no result: KCNK9 inh, Kir21 inh, KCNQ1 inh, KCNQ1 act, hERG rescue)
CCOc1cc(/C=N/NC(=O)C(O)(c2ccccc2)c2ccccc2)ccc1OC(=O)c1ccco1	KCNK3 inh -8.8 | KCNK3 inh conf 83 | KCNK3 noninduced inactive
CCC1(CC)Cc2ccccc2C(=O)N1	none
C/C(=N\NC(=S)NCc1ccccc1)c1ccc(C#N)cc1	none
Cc1ccccc1Cn1nc(C)c(NC(=O)c2sc3ccccc3c2Cl)c1C	KCNK3 inh -9 | KCNK3 inh conf 149 | KCNK3 noninduced 0.11
Brc1ccc2ncnc(NCc3ccccc3)c2c1	none
Cc1ccc(-c2nc(C(Cl)Cl)c3ccccc3n2)cc1	KCNK3 inh -9.2 | KCNK3 inh conf 114 | KCNK3 noninduced inactive
O=C(CNC(=O)c1ccc(S(=O)(=O)N2CCCC2)cc1)N/N=C/c1c(Cl)cccc1Cl	none
Cc1ccccc1-n1nnnc1SCc1ncc(-c2ccccc2)o1	KCNK3 inh -9.4 | KCNK3 inh conf 99 | KCNK3 noninduced inactive
O=C(NC12CC3CC(CC(C3)C1)C2)N1CCN(c2nc(-c3ccccc3)cs2)CC1	KCNK9 inh -6.7 | KCNK3 inh conf 104 | KCNK3 noninduced inactive
CN(Cc1cn(C)nc1-c1ccc(Oc2ccccc2)cc1)Cc1cnc2ccccn12	KCNK9 inh -7, Kir21 inh -5.1, KCNQ1 inh 7, KCNK3 inh -9.4 | KCNK3 inh conf 131 | KCNK3 noninduced 0.13
Cc1cc2oc(=O)cc(CN(C)Cc3cccc(F)c3)c2cc1Cl	KCNK3 inh -10.9 | KCNK3 inh conf 99.7 | KCNK3 noninduced inactive
COc1ccc(S(=O)(=O)NNC(=O)c2csc(-n3nc(C)cc3C(F)(F)F)n2)cc1OC	none
O=C(Cc1c(O)c2ccccc2oc1=O)c1ccc(C(F)(F)F)cc1	none
CCc1ccc(C(c2ccc(CC)cc2)C(Cl)Cl)cc1	none (no result: KCNK9 inh, Kir21 inh, KCNQ1 inh, KCNQ1 act, hERG rescue)
CCOC(=O)c1ccc(NC(=S)Nc2ccccc2)cc1	none
COCCn1c(-c2ccc(OC)cc2)cnc1N	none
COC(=O)c1ccccc1NC(=O)N1CCN(c2ccc(F)cc2)CC1	KCNK3 inh -11 | KCNK3 inh conf 112 | KCNK3 noninduced inactive
OCC[C@H]1C[C@H](O)[C@@H](O)[C@@]2(CCCc3ccccc3O2)O1	none (no result: KCNK9 inh, Kir21 inh, KCNQ1 inh, KCNQ1 act, hERG rescue)
O=C(N/N=C\c1ccc(Cl)cc1Cl)c1sccc1-n1cccc1	KCNK3 inh -9.41 | KCNK3 inh conf 93.3 | KCNK3 noninduced inactive
Cc1noc(-c2ccccc2)c1NC(=O)Nc1ccc(Cl)cc1	KCNK3 inh -10.8 | KCNK3 inh conf 106.0 | KCNK3 noninduced inactive
COc1ccc(C2=NN(Cc3c(F)cccc3Cl)C(=O)CC2)cc1	none
Cc1ccc(CSc2nc3c(c(N(C)C)n2)CCCC3)cc1	KCNK3 inh -8.89 | KCNK3 inh conf 139.0 | KCNK3 noninduced 0.115
O=C(c1ccc2ccccc2c1)C1CCCN(C(=O)CCn2cnnn2)C1 (centres undefined)	none
Cc1cc(NC(=O)c2cc3cccc([N+](=O)[O-])c3[nH]2)ccc1F	KCNQ1 inh 11, KCNK3 inh -13 | KCNK3 inh conf 126 | KCNK3 noninduced 0.14
COc1ccccc1N=c1oc2cc(O)ccc2cc1C(N)=O	none
Fc1ccc(/C=C2\CCCC3=C2Nc2ncnn2C3c2ccc(F)cc2)cc1 (centres undefined)	KCNK3 inh -9.6 | KCNK3 inh conf 114 | KCNK3 noninduced 0.14
CC(=O)Nc1ccc(S(=O)(=O)N(C)CC(=O)Nc2nc3ccccc3[nH]2)cc1	none (no result: KCNK9 inh, Kir21 inh, KCNQ1 inh, KCNQ1 act, hERG rescue)
CCn1cc(S(=O)(=O)NCCc2ccc(OC)c(OC)c2)cn1	none
CNC(=O)c1ccc(NC(=O)Cc2ccc(S(=O)(=O)N3CCOCC3)s2)cc1	none
O=C1C(Cc2ccccc2)Nc2ncnc(N3CCc4ccccc4C3)c2N1Cc1ccccc1 (centres undefined)	none (no result: KCNK9 inh, Kir21 inh, KCNQ1 inh, KCNQ1 act, hERG rescue)
CC(=O)NC(CC(=O)Nc1nc(-c2ccc(N(C)S(C)(=O)=O)cc2)cs1)c1ccccc1 (centres undefined)	KCNK3 inh -10.5 | KCNK3 inh conf 59.0 | KCNK3 noninduced inactive
CCCCN1CC(=O)N2[C@H]3c4cc(Cl)ccc4OC[C@@H]3[C@H](c3ccccc3)[C@]2(C)C1=O	none (no result: KCNK9 inh, Kir21 inh, KCNQ1 inh, KCNQ1 act, hERG rescue)
CN(C)S(=O)(=O)c1cccc(NC(=O)COc2ccccc2C(=O)NCc2ccccc2)c1	KCNK3 inh -12 (no result: KCNK9 inh, Kir21 inh, KCNQ1 inh, KCNQ1 act, hERG rescue) | KCNK3 inh conf 119 | KCNK3 noninduced 0.16
CC(C)COc1ccc(-c2nnc(-c3ccco3)o2)cc1	none
CN(C(=O)c1ccc(COc2ccccc2Cl)o1)c1ccccc1	KCNK3 inh -9.94 | KCNK3 inh conf 82.0 | KCNK3 noninduced inactive
OCc1ccccc1OCCCN1CCC(Cc2ccccc2)CC1	none
COCCN(C(=O)COC(=O)c1c(NC(C)=O)sc(C)c1C)c1c(N)n(Cc2ccccc2)c(=O)[nH]c1=O	KCNK3 inh -9.4 | KCNK3 inh conf 97 | KCNK3 noninduced inactive
COCC(C)n1c(SCc2cc(C(=O)OC)c(C)o2)nc2ccccc2c1=O (centres undefined)	KCNK3 inh -8.88 | KCNK3 inh conf 90.0 | KCNK3 noninduced inactive
O=C(Nc1ccc(Nc2ccccc2)cc1)c1ccc(Cl)cc1	none
CCCN(CCC)c1nc(C#N)nc(N(CCC)CCC)n1	KCNK3 inh -11 | KCNK3 inh conf 102 | KCNK3 noninduced inactive
Cc1ccc(CC(=O)NC(C)CCc2ccccc2)cc1 (centres undefined)	none
N=C1C(c2ccccc2)=C(O)CN1CCCO	none

Assay outcomes as filed in PubChem BioAssay.
